# “Also recorded” adds a separate entry of the source. Where two headings read alike, the source gives them in different places.
# What was measured:
# Caco-2 monolayers [1] = test: Drug transport; format: in vitro ADME, human; details: for Papp (× 10^−5) (cm/s) AP-to-BL / Papp (× 10^−5) (cm/s) BL-to-AP: 37°C, 30-120 min, mean ± SD (n=3)
# Caco-2 cells [2] = test: Cytotoxicity assay; format: cell-based; details: concentrations up to 500 µM, 24 h
# [3] = tested on: labile iron pool (LIP) in THP-1 cells; test: Calcein-based iron chelation assay; format: cell-based, human; details: iron-loaded THP-1 cells, 10 µM chelator, SIH as positive control
# In short: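 THP-1 cells were loaded with ferric sulfate at 25 µM for 1 h (figure legend: iron(II) sulfate at 10 µM for 3 h, 37°C). They then took calcein-AM at 0.2 µM for 10 min at 37°C, were washed and resuspended in PBS. Chelator (10 µM) or SIH (30 µM) was added. Fluorescence (ex 465/em 510 nm) was read immediately in repeated 2-min cycles at 37°C, expressed as (F−Fi)/Fi, with Fi = fluorescence at time 0.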
# [4] = Stability and isomer conversion of chelator solutions by HPLC; format: physicochemical; details: resolved by HPLC
# In short: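 Solutions diluted in HBSS from 100 mM DMSO stocks, sonicated and warmed to 37°C. Stored at 4°C for one week with freeze-thaw, or 4 h at room temperature or 40°C. 50 µM solutions with a 10 µM thiosemicarbazone internal standard injected fresh and after 24 h at 4°C. Reversed-phase F5 column, 40°C, 1 mL/min, 2 mM ammonium acetate/10 mM EDTA–acetonitrile 50:50, pH 5.8, UV 318 nm.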
# HIV-1 = details: ref [14], cited from earlier work
# lung cancer xenografts = details: mice, oral route; ref (35); cited from earlier work
# Cytotoxicity assay = format: cell-based; details: human
# [5] = ref [30]; cited from earlier work
# Caco-2 cells [6] = details: Caco-2 cells in vitro; ref [34]; cited from earlier work
# Caco-2 monolayers [7] = test: Lucifer yellow; format: in vitro ADME, human; details: either direction, at the ends of the experiments
# [8] = 100 µM chelator, Caco-2 monolayers
# [9] = 300 µM chelator, Caco-2 monolayers
compound,measurement,setting,value
"C=CCNC(=S)NN=C(c1ccccc1)c1ccccn1 [Bp4aT, 2-benzoylpyridine 4-allyl-3-thiosemicarbazone]","Rnet, ratio of Papp (BL-to-AP) to Papp (AP-to-BL)",Caco-2 monolayers [1]; 100 µM chelator,0.77
same,Papp (× 10^−5) (cm/s) AP-to-BL,Caco-2 monolayers [1]; [8],1.670 ± 0.016 × 10^−5 cm/s
same,Papp (× 10^−5) (cm/s) BL-to-AP,Caco-2 monolayers [1]; [8],1.292 ± 0.282 × 10^−5 cm/s
same,"Rnet, ratio of Papp (BL-to-AP) to Papp (AP-to-BL)",Caco-2 monolayers [1]; 300 µM chelator,0.92
same,Papp (× 10^−5) (cm/s) AP-to-BL,Caco-2 monolayers [1]; [9],2.756 ± 0.261 × 10^−5 cm/s
same,Papp (× 10^−5) (cm/s) BL-to-AP,Caco-2 monolayers [1]; [9],2.534 ± 0.454 × 10^−5 cm/s
same,Transport of Bp4aT faster than that of Bp4eT,"Caco-2 monolayers [1]; relative to Bp4eT, Caco-2 monolayers",approximately 1.5 fold
same,Effect on Caco-2 cell growth / cytotoxicity,Caco-2 cells [2],little effect; also recorded: no apparent cytotoxicity
same,Intracellular iron chelation (calcein de-quenching),[3],slightly more effective intracellular iron chelators than SIH; also recorded: greater chelation efficacy than Bp4eT
same,E/Z isomer formation in aqueous solution,[4],formed inter-convertible Z and E isomers
same,"IC50, inhibition of HIV-1 replication",HIV-1; [15],nanomolar concentrations
"CCNC(=S)NN=C(c1ccccc1)c1ccccn1 [Bp4eT, 2-benzoylpyridine 4-ethyl-3-thiosemicarbazone]","Rnet, ratio of Papp (BL-to-AP) to Papp (AP-to-BL)",Caco-2 monolayers [1]; 100 µM chelator,1.10
same,Papp (× 10^−5) (cm/s) AP-to-BL,Caco-2 monolayers [1]; [8],0.809 ± 0.119 × 10^−5 cm/s
same,Papp (× 10^−5) (cm/s) BL-to-AP,Caco-2 monolayers [1]; [8],0.889 ± 0.196 × 10^−5 cm/s
same,"Rnet, ratio of Papp (BL-to-AP) to Papp (AP-to-BL)",Caco-2 monolayers [1]; 300 µM chelator,0.89
same,Papp (× 10^−5) (cm/s) AP-to-BL,Caco-2 monolayers [1]; [9],1.819 ± 0.302 × 10^−5 cm/s
same,Papp (× 10^−5) (cm/s) BL-to-AP,Caco-2 monolayers [1]; [9],1.627 ± 0.107 × 10^−5 cm/s
same,Intracellular iron chelation (calcein de-quenching),[3],slightly more effective intracellular iron chelators than SIH
same,E/Z isomer formation in aqueous solution,[4],formed inter-convertible Z and E isomers
same,"IC50, inhibition of HIV-1 replication",HIV-1; [15],nanomolar concentrations
"CN(C)C(=S)NN=C(c1ccccc1)c1ccccn1 [Bp44mT, 2-benzoylpyridine-4,4-dimethyl-3-thiosemicarbazone]",Efficacy against lung cancer xenografts,lung cancer xenografts,marked efficacy
"NC(=S)NN=C(c1ccccc1)c1ccccn1 [BpT, 2-benzoylpyridine thiosemicarbazone]","viability at 24 h, 500 µM",Cytotoxicity assay,~70%
"CC(=O)N(O)CCCCCNC(=O)CCC(=O)N(O)CCCCCNC(=O)CCC(=O)N(O)CCCCCN [DFO, desferrioxamine]",Absorption through the gastrointestinal tract,[5],very poor absorption
"O=C(O)c1ccc(-n2nc(-c3ccccc3O)nc2-c2ccccc2O)cc1 [ICL670, 4-[3,5-bis-(hydroxyphenyl)-1,2,4-triazol-1-yl]-benzoic acid, reference compound]","IC50, inhibition of HIV-1 replication",HIV-1; [15],high micromolar concentrations
same,"IC50, inhibition of HIV-1 replication",HIV-1,high micromolar range
same,Papp value,Caco-2 cells [6],1.66 ± 0.13 × 10^−5 cm/s
lucifer yellow [LY],LY recovered from the receiver chambers,Caco-2 monolayers [7],Less than 2%

# Source: publication PMC3457786 (Journal of chromatography. B, Analytical technologies in …, 2012)
